# PubChem BioAssay AID651723 (Broad Institute, 2012)
# The campaign covered roughly 350,000 compounds. About 740 (0.21%) were called active. This is one part of a sample in which actives are shown more often than they occur. A number with no mark means an inactive call.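 The calls were made as follows: active = every replicate reaching activation of at least 50%, whatever the mean replicate activation; inconclusive = replicates that disagree or another doubt; inactive = the rest.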
# Assay: increased acetylated PGC1a in cells – cell-based, U2OS, AlphaScreen, signal-increasing mode, PGC1a modulator project, primary screen (AID 651723)
# Details: U2OS PGC1a acetylation AlphaScreen, overnight; at 15.6 µM; hits give high values
# Summary of the method: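 System: flag-PGC1a/GCN5 U2OS cells / Input: 7000 cells/well / Compound: single test concentration per compound / Incubation: overnight compound treatment, 37 °C / Technique: AlphaScreen on lysates with anti-acetyl-lysine antibody, acceptor and donor beads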
row,SMILES,activation
1,O=C(CSC1c2ccccc2-c2ccccc21)N/N=C/c1ccccc1,73% (active)
2,COC1C(O)C(C)OC(OC2CCC3(C=O)C(CCC4C3CCC3(C)C(C5=CC(=O)OC5)CCC43O)C2)C1O (configuration not stated),-82.1%
3,CN(C)CC1Oc2ccccc2OC1(O)c1ccccc1 (configuration not stated),249% (active)
4,CCC(C)(O)C(=O)OC1C(=O)OC2CC3C(C)=CC(=O)C(O)C3(C)C3C4(O)OCC23C1C(C)C4O (configuration not stated),-80%
5,c1ccc(C(CN2CCCCC2)c2ccccc2)cc1,-40.7%
6,CC(=O)OC1C2(CC3N4C(=O)C5(CO)SSC4(CC31O)C(=O)N5C)OC(C)C(C)(C)C2=O (configuration not stated),-60.7%
7,O=C(c1cc(S(=O)(=O)N2CCOCC2)ccc1F)N1CCC2(CC1)OCCO2,-52.8%
